Measured values published in ChEMBL document CHEMBL1124972, “Antiatherosclerotic agents. A structurally novel bivalent inhibitor of acylCoA:cholesterol O-acyltransferase with systemic activity” (J Med Chem, 1990).

Tests used:
[1] = target: T1, Acyl-CoA:cholesterol acyltransferase (Oryctolagus cuniculus) (UniProt Q95214); assay: Arterial Acyl coenzyme A:cholesterol acyltransferase activity was measured in vitro in rabbit aorta after administration of 50 mg/Kg; type: functional, organism-based
T1 sequence (whole entry): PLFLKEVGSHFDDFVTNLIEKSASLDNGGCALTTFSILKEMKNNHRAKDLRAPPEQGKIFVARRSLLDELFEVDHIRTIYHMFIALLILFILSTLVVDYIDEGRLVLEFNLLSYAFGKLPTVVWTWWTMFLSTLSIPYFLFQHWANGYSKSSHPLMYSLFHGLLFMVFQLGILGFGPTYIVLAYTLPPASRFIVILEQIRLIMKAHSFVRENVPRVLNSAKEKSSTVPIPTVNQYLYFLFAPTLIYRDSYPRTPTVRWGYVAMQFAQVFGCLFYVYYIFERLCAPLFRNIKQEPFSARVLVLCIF
Summary of the method: (§1)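 Rabbits given 10-day cholesterol feeding to raise arterial ACAT, then dosed orally at 50 mg kg⁻¹ day⁻¹ for 6 days; aortas excised, incubated in vitro with [1-14C]oleate for 3 h; ACAT activity as cholesteryl [14C]oleate formed, dpm/100 mg wet weight aorta; means of 2 animals per group.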

[2] = test system: Sterol O-acyltransferase 1 (Rattus norvegicus); assay: Reduction of ACAT activity after treatment was measured in rat liver
Oryctolagus cuniculus [3] = assay: Tested in vivo for plasma cholesterol levels in Netherland Dwarf rabbit; type: functional, organism-based
Summary of the method: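 Netherland Dwarf rabbits fed cholesterol-containing atherogenic diet, with test agent at 50 mg/kg; plasma total cholesterol in mg/dL measured, alongside aortic lesion surface involvement; means ±SEM of 8 animals per group.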

Rattus norvegicus [4] = assay: Tested for plasma cholesterol levels against rat after 2.5 hours of oral administration.; type: functional, organism-based
Summary of the method: (§2)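 Male Sprague-Dawley rats (4 per group) intubated orally with 0.6 mL suspension of 1 μCi [4-14C]cholesterol (53 Ci/Mol), corn oil, ethanol, DMSO and 1 mg cholesterol, with or without test agent at 30 mg/kg. Two rats per group bled by cardiac puncture at 2.5 and 6 h; plasma [14C]cholesterol measured as dpm/mL; mean of two animals.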

Rattus norvegicus [5] = assay: Tested for plasma cholesterol levels against rat after 6.0 hours of oral administration.; type: functional, organism-based; summary of the method: as §2
[6] = target: T2, Sterol O-acyltransferase 1 (Rattus norvegicus) (UniProt O70536); assay: ACAT inhibitory activity was measured in rat liver after administration of 30 mg/Kg; type: functional, organism-based
T2 sequence (whole entry): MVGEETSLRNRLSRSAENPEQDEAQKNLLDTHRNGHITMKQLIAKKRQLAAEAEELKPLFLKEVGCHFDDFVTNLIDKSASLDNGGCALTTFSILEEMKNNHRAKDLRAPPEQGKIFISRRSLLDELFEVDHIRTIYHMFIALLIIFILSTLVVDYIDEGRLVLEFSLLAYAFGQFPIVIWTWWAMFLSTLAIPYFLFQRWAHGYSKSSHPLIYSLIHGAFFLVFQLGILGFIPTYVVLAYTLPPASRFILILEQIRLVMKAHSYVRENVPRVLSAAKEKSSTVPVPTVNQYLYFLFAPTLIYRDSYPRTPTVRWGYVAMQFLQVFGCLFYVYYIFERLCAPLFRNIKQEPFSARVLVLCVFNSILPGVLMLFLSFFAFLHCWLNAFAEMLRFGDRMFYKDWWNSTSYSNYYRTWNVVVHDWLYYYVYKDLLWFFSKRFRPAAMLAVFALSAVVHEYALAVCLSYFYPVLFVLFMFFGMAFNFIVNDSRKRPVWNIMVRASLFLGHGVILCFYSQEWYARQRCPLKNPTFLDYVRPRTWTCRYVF
Summary of the method: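 Male Sprague-Dawley rats (435-460 g) fed Purina chow with compound in diet (calculated 30 mg kg⁻¹ day⁻¹) for 8 days; liver minces incubated in vitro with [1-14C]oleate for 90 min; ACAT activity read as cholesteryl [14C]oleate formed, dpm/100 mg wet weight; means of 2 animals per group.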

[7] = target: T1, Acyl-CoA:cholesterol acyltransferase (Oryctolagus cuniculus); assay: Reduction of ACAT activity after treatment was measured in rabbit aorta; type: functional, tissue-based; summary of the method: as §1
[8] = target: T3, Acyl-CoA:cholesterol acyltransferase (Oryctolagus cuniculus, UniProt Q95214); assay: In vitro inhibitory activity against Acyl coenzyme A:cholesterol acyltransferase
T3 sequence (Q95214 whole entry): T1 sequence (whole entry)
Summary of the method: (§3)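 Cellular assay: Fu5AH cells cultured with [³H]cholesterol-labeled hyperlipemic plasma lipoproteins; inhibition of [³H]cholesteryl ester synthesis and accumulation measured; IC50 given in μg/mL.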

Oryctolagus cuniculus [9] = assay: Tested in vivo for atheromatous lesion development in Netherland Dwarf rabbit; type: functional
Summary of the method: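 Netherland Dwarf rabbits on cholesterol-containing atherogenic diet, dosed at 50 mg/kg; aortic lesion formation scored as % surface involvement, with plasma total cholesterol (mg/dL); means (±SEM) of 8 animals per group.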

[10] = target: T1, Acyl-CoA:cholesterol acyltransferase (Oryctolagus cuniculus); assay: In vitro inhibitory activity against Acyl coenzyme A:cholesterol acyltransferase at a concentration of 5 ug/mL
[11] = target: T3, Acyl-CoA:cholesterol acyltransferase; assay: In vitro inhibitory activity against Acyl coenzyme A:cholesterol acyltransferase; a = inactive; summary of the method: as §3

## COc1c2occc2c(OC)c2c(=O)cc(CN3CCC(CCC4CCN(Cc5cc(=O)c6c(OC)c7ccoc7c(OC)c6o5)CC4)CC3)oc12
[1]
  ACAT activity (dpm/100 mg wet wt): 305
[2]
  Reduction: 62%
Oryctolagus cuniculus [3]
  Plasma total cholesterol: 271 mg/dL
Rattus norvegicus [4]
  Plasma [14C] cholesterol: 818 dpm/mL
Rattus norvegicus [5]
  Plasma [14C] cholesterol: 3880 dpm/mL
[6]
  ACAT activity (dpm/100 mg wet wt): 535
[7]
  Reduction: 42%
[8]
  IC50: 1.12 µM
Oryctolagus cuniculus [9]
  Surface involvement: <10%

## COc1c2occc2c(OC)c2c(=O)cc(CN3CCN(CC(O)CN4CCN(Cc5cc(=O)c6c(OC)c7ccoc7c(OC)c6o5)CC4)CC3)oc12
[10]
  inhibition: 7%

## COc1c2occc2c(OC)c2c(=O)cc(CN3CCC(C4CCN(Cc5cc(=O)c6c(OC)c7ccoc7c(OC)c6o5)CC4)CC3)oc12
[10]
  inhibition: 0%

## COc1c2occ(F)c2c(OC)c2c(=O)cc(CN3CCC(CCC4CCN(Cc5cc(=O)c6c(OC)c7c(F)coc7c(OC)c6o5)CC4)CC3)oc12
[8]
  IC50: < 13.4 µM

## COc1c2occc2c(OC)c2c(=O)cc(CN3CCN(CCN4CCN(Cc5cc(=O)c6c(OC)c7ccoc7c(OC)c6o5)CC4)CC3)oc12
[10]
  inhibition: 5%

## COc1c2occc2c(O)c2c(=O)cc(CN3CCC(CCC4CCN(Cc5cc(=O)c6c(O)c7ccoc7c(OC)c6o5)CC4)CC3)oc12
[11]
  IC50: Not Active

## COc1c2c(c(OC)c3c(=O)cc(CN4CCC(CCC5CCN(Cc6cc(=O)c7c(OC)c8c(c(OC)c7o6)OCC8)CC5)CC4)oc13)CCO2
[8]
  IC50: 4.19 µM

## COc1c2occc2c(OC)c2c(=O)cc(CN3CCC(CCCC4CCN(Cc5cc(=O)c6c(OC)c7ccoc7c(OC)c6o5)CC4)CC3)oc12
[8]
  IC50: 5.78 µM
